In article PMC11964602 (Bioactive Materials, 2025):
Where two headings read alike, the source gives them in different places. Where no end group is shown, it is not given here.

Experiments:
[1] = system: HUVECs; assay: Tube formation assay with H2O2-generated ROS; type: cell-based, human; conditions: 25 μg/mL, 24 h
Method in brief: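 Confluent HUVECs were harvested and seeded at 1 × 10^4 cells per chamber on basement membrane matrix (Geltrex)-coated chamber slides. ROS groups received H2O2 (200 μM solution). Parent and metabolite peptides were each at 25 μg/mL in medium. After 24 h incubation, tubular networks were imaged by bright-field microscopy and tube parameters quantified by image analysis.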

[2] = system: HUVECs; assay: Wound healing assay; type: cell-based, human; conditions: 25 μg/mL, 8 h, vs control
Method in brief: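 A confluent HUVEC monolayer was scratched with a sterile 200 μL pipette tip and debris washed off with PBS. Medium containing peptide at 25 μg/mL was added, and cells migrated 8 h at 37 °C. Bright-field images were taken at 0 and 8 h and wound areas measured by image analysis. Percent closure was computed from initial area minus 8-h area. Three experiments were run, each in triplicate wells.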

[3] = system: HUVECs; assay: Cytotoxicity assay; type: cell-based, human; conditions: HUVECs; 6.25–50 μg/mL; 24 h
Method in brief: (§1)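 Cells seeded at 10,000 per well and grown 24 h. They were then given medium containing 6.25–50 μg/mL peptide, with medium alone as control, for 24 h at 37 °C, 5% CO2. CCK-8 reagent was added and incubated 1 h at 37 °C, and absorbance read at 450 nm. Cytotoxicity was calculated from the OD values.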

[4] = Cytotoxicity assay; type: cell-based, human
Method in brief: as §1

[5] = system: rat RBCs; assay: Hemolysis assay; type: cell-based; conditions: 62.5–1000 μg/mL, 37 °C, 30 min
Method in brief: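 Rat RBCs in glycine-buffered stabilizing saline were exposed to test peptide at 62.5, 125, 250, 500 or 1000 μg/mL for 30 min at 37 °C in a water bath, then centrifuged. Supernatant absorbance was read at 540 nm. RBCs in stabilizing buffer defined 0% hemolysis and 0.1% SDS (final) defined 100%.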

[6] = system: NIH/3T3; assay: Cytotoxicity assay; type: cell-based, mouse; conditions: NIH/3T3; 6.25–50 μg/mL; 24 h
Method in brief: as §1

[7] = Cytotoxicity assay; type: cell-based, mouse
Method in brief: as §1

[8] = system: CPB, porcine carboxypeptidase; conditions: cited from earlier work
[9] = biological target: SARS-CoV-2 main protease (M^pro) (SARS-CoV-2 (Wuhan-Hu-1 isolate)) (UniProt P0DTD1)
[10] = biological target: T1, SARS-CoV-2 main protease (M^pro) (SARS-CoV-2 (Wuhan-Hu-1 isolate), UniProt P0DTD1); assay: ITC
[11] = biological target: T1, SARS-CoV-2 main protease (M^pro); assay: cell-based or functional assay

Molecule: CC[C@H](C)[C@H](NC(=O)[C@H](CCC(=O)O)NC(=O)[C@H](C)NC(=O)[C@H](CCSC)NC(=O)[C@H](CC(=O)O)NC(=O)[C@@H]1CCCN1C(=O)[C@H](CCCCN)NC(=O)[C@H](CC(=O)O)NC(=O)[C@H](CO)NC(C)=O)C(=O)N[C@@H](CCC(=O)O)C(=O)N[C@@H](CCCCN)C(=O)N[C@@H](Cc1ccccc1)C(=O)N[C@@H](CC(=O)O)C(=O)N[C@@H](CCCCN)C(=O)N[C@@H](CO)C(=O)N[C@@H](CCCCN)C(=O)N[C@@H](CC(C)C)C(=O)N[C@@H](CCCCN)C(=O)N[C@@H](CCCCN)C(=O)N[C@H](C(=O)N[C@@H](CCC(=O)O)C(=O)N[C@H](C(=O)N[C@@H](CCC(N)=O)C(=O)N[C@@H](CCC(=O)O)C(=O)N[C@@H](CCCCN)C(=O)N[C@@H](CC(N)=O)C(=O)N1CCC[C@H]1C(=O)N[C@@H](CC(C)C)C(=O)N1CCC[C@H]1C(=O)N[C@@H](CO)C(=O)N[C@@H](CCCCN)C(=O)N[C@@H](CCC(=O)O)C(=O)N[C@H](C(=O)N[C@H](C(=O)N[C@@H](CCC(=O)O)C(=O)N[C@@H](CCC(N)=O)C(=O)N[C@@H](CCC(=O)O)C(=O)N[C@@H](CCCCN)C(=O)N[C@@H](CCC(N)=O)C(=O)N[C@@H](C)C(=O)NCC(=O)N[C@@H](CCC(=O)O)C(=O)N[C@@H](CO)C(=O)O)[C@@H](C)CC)[C@@H](C)O)[C@@H](C)O)[C@@H](C)O [Ac-Tβ4, Acetyl-thymosin β4]
- tube formation under H2O2 (ROS scavenging) [1]: failed to mitigate ROS-induced damage
- wound closure [2]: significantly enhanced wound closure
- cytotoxicity [3]: No cytotoxicity
- viability [4]: > 90%
- hemolytic activity, OD values compared to 0.1 % SDS [5]: < 1.5%
- cytotoxicity [6]: No cytotoxicity
- viability [7]: > 90%

Molecule: Ac-Tβ4_31-43: peptide metabolite of Ac-Tβ4, amino acids 31-43 (KETIEQEKQAGES; Thymosin beta-4; UniProt P62328 32-44, looked up, fragment)
- detected as metabolite of Ac-Tβ4: CPB [8]: D ^a

Molecule: FDKS peptide
- IC50 of inhibition of SARS-CoV-2 M^pro, FRET-based enzymatic assay [9]: 63.2 µM

B1: Ac-Tβ_(1-14), acetyl-thymosin β4 (amino acids 1-14) (peptide)
peptide: Ac-SDKPDMAEIEKFDK
- Kd [10]: 19.4 µM
- dH [10]: 40.3 kcal/mol
- stoichiometry N [10]: 1.05
- IC50 of inhibition of SARS-CoV-2 M^pro, FRET-based enzymatic assay [11]: 26.1 µM

B2: Ac-Tβ_(1-17), acetyl-thymosin β4 (amino acid 1-17) (peptide)
peptide: Ac-SDKPDMAEIEKFDKSKL
- Kd [10]: 22 µM
- dH [10]: -11.4 kcal/mol
- stoichiometry N [10]: 0.87
- IC50 of inhibition of SARS-CoV-2 M^pro, FRET-based enzymatic assay [11]: 22.4 µM
